In ChEMBL document CHEMBL1275394, “Design, synthesis, and biological evaluation of novel hybrid dicaffeoyltartaric/diketo acid and tetrazole-substituted L-chicoric acid analogue inhibitors of human immunodeficiency virus type 1 integrase” (J Med Chem, 2010):

Assays:
[1] = Cytotoxicity against human MT2 cells assessed as concentration required to 50% inhibition of cell growth relative to control; format: cell-based; settings: read-out: Activity
Outline: (§1)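 MT-2 cells were grown in RPMI-1640 without antibiotics and exposed to compound. CT50 and CT5 are the concentrations inhibiting cellular replication by 50% and 5% relative to untreated control; CT5 corresponds to 95% viable cells. Values are the mean of triplicate assays with SD.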

[2] = Inhibition of HIV NL4-3 recombinant histidine-tagged integrase 3'-end processing activity expressed in Escherichia coli BL21 (DE3); design: species or system Human immunodeficiency virus
Outline: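 N-terminal 6-His-tagged HIV-1 NL4-3 IN expressed in E. coli BL21 DE3 pLysS, Ni2+ affinity purified (>95%), stored at -80 °C. The 32P-labeled blunt-end V1/V2 duplex mimicking the viral LTR was incubated with IN and increasing compound concentrations at 37 °C for 1 h, in triplicate. Products were resolved by denaturing PAGE and quantified by phosphorimager. 3'-processing was read as the 21mer to 19mer conversion.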

[3] = system: Human immunodeficiency virus; test: Antiviral activity against HIV LAI infected in human MT2 cells assessed as protection against virus-induced cytopathic effect; format: functional, organism-based; settings: Human immunodeficiency virus 1, LAI
Outline: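 MT-2 cells were cultured in RPMI-1640 without antibiotics and infected with HIV LAI. EC50 is the concentration protecting 50% of cells from virus-induced cytopathic effect. Values are the mean of triplicate assays with SD.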

[4] = system: MT2; test: Cytotoxicity against human MT2 cells assessed as concentration required to 5% inhibition of cell growth relative to control; format: cell-based; outline: as §1
[5] = Inhibition of HIV NL4-3 recombinant histidine-tagged integrase strand transfer activity expressed in Escherichia coli BL21 (DE3); design: species or system Human immunodeficiency virus
[6] = Therapeutic index, ratio of CT50 for human MT2 cells to EC50 for HIV LAI; format: cell-based; settings: read-out: TI

SMILES	CC50 [1] [nM]	IC50 [2] [nM]	EC50 [3] [nM]	Activity [4] [µM]	IC50 [5] [nM]	selectivity ratio [6]
O=C(O)/C(O)=C/C(=O)c1ccc(O)c(O)c1	178000	470	> 67000	67	1130	
COC(=O)/C(O)=C/C(=O)c1ccc(O)c(O)c1	182000	2810	> 36000	36	1890	
O=C(/C=C(\O)C(=O)O)/C=C/c1ccc(O)c(O)c1	80000	1100	> 36000	32	810	
COC(=O)/C(O)=C/C(=O)c1ccc(NC(=O)/C=C/c2ccc(O)c(O)c2)cc1	39500	1820	> 54000	12.4	1380	
O=C(/C=C/c1ccc(O)c(O)c1)Nc1ccccc1C(=O)/C=C(\O)C(=O)O	53000	2280	> 37500	23.3	2550	
O=C(/C=C/c1ccc(O)c(O)c1)Nc1cccc(C(=O)/C=C(\O)C(=O)O)c1	52800	110	> 34000	20.4	360	
O=C(/C=C/c1ccc(O)c(O)c1)Nc1cc(NC(=O)/C=C/c2ccc(O)c(O)c2)cc(C(=O)/C=C(\O)C(=O)O)c1	> 50700	120	> 51000	> 50.7	130	
COC(=O)/C(O)=C/C(=O)c1cc(NC(=O)/C=C/c2ccc(O)c(O)c2)cc(NC(=O)/C=C/c2ccc(O)c(O)c2)c1	> 47700	750	> 48000	> 47.7	630	
O=C(/C=C/c1ccc(O)c(O)c1)O[C@@H](C(=O)O)[C@@H](OC(=O)c1cccn1Cc1ccc(F)cc1)C(=O)O	399000	4050	110000	41.8	1270	
NC(=O)[C@H](OC(=O)/C=C/c1ccc(O)c(O)c1)[C@@H](OC(=O)/C=C/c1ccc(O)c(O)c1)c1nnn[nH]1	31900	210	420	5.7	270	> 350
O=C(/C=C/c1ccc(O)c(O)c1)O[C@@H](c1nnn[nH]1)[C@@H](OC(=O)/C=C/c1ccc(O)c(O)c1)c1nnn[nH]1	422000	340	330	28.4	440	> 350
O=C(O[C@@H](C(=O)O)[C@@H](O)C(=O)O)c1cccn1Cc1ccc(F)cc1	792000	277000	> 170000	60.8	47300	
O=C(O[C@@H](C(=O)O)[C@@H](OC(=O)c1cccn1Cc1ccc(F)cc1)C(=O)O)c1cccn1Cc1ccc(F)cc1	374000	136000	> 90500	28.7	74200	
O=C(/C=C/c1ccc(O)c(O)c1)Nc1ccc(C(=O)/C=C(\O)C(=O)O)cc1	47200	400	> 16900	26.1	350	
O=C(O)C(=O)CC(=O)c1cccn1Cc1ccc(F)cc1	> 69300	13000	400	> 69.3	140	
O=C(/C=C/c1ccc(O)c(O)c1)OCC(OC(=O)/C=C/c1ccc(O)c(O)c1)c1nnn[nH]1 (racemic)	> 42500	140	850	> 42.5	120	
O=C(/C=C/c1cc(O)c(O)c(O)c1)OC(c1nnn[nH]1)C(OC(=O)/C=C/c1cc(O)c(O)c(O)c1)c1nnn[nH]1 (single isomer, unassigned)	48900	390	60	11.3	210	> 350
O=C(/C=C/c1ccc(O)c(O)c1)O[C@@H](C(=O)O)[C@@H](O)C(=O)O [CAFTARIC ACID]	325000	19100	80500	49.6	6080	
O=C(/C=C/c1ccc(O)c(O)c1)O[C@@H](C(=O)O)[C@@H](OC(=O)/C=C/c1ccc(O)c(O)c1)C(=O)O [CICHORIC ACID]	124000	220	810	41	270	
